From ChEMBL document CHEMBL1152541, “Staurosporine tethered peptide ligands that target cAMP-dependent protein kinase (PKA): optimization and selectivity profiling” (Bioorg Med Chem, 2009)
*1 amine or outer side, *2 acyl side, *3 side chain or, on linkers, in order; H or OH if unused. Where a SMILES comes first, the peptide text is derived from it. Bridges are numbered along the chain shown (N, C = ends). [ ]: non-standard residue; d: D form. The star is where a group is joined. Staurosporine = CO[C@@H]1[C@H](N(C)*)C[C@H]2O[C@]1(C)n1c3ccccc3c3c4c(c5c6ccccc6n2c5c31)C(=O)NC4; Suc = O=C(CCC(=O)[*:2])[*:1]; Dap = NC[C@H](N)C(=O)O; βAla = NCCC(=O)O

Tests used:
[1] = molecular target: Receptor tyrosine-protein kinase erbB-4 (Homo sapiens) (UniProt Q15303); assay: Binding affinity to human ERBB4 at 500 nM by cell-based competition binding assay relative to control in presence of DTT
Procedure, shortened: (§1)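 Commercial (Ambit) competitive kinase-binding panel of 90 kinases measured the binding profile. Run under reducing conditions of 7.5 mM DTT. Binding is expressed relative to control.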

[2] = molecular target: Serine/threonine-protein kinase pim-1 (Homo sapiens) (UniProt P11309); assay: Binding affinity to human PIM1 at 500 nM by cell-based competition binding assay relative to control in presence of DTT
[3] = molecular target: Non-receptor tyrosine-protein kinase TYK2 (Homo sapiens) (UniProt P29597); assay: Binding affinity to human TYK2 kinase domain 2 at 500 nM by cell-based competition binding assay relative to control in presence of DTT
[4] = molecular target: Vascular endothelial growth factor receptor 2 (Homo sapiens) (UniProt P35968); assay: Binding affinity to human VEGFR2 at 500 nM by cell-based competition binding assay relative to control in presence of DTT
[5] = molecular target: Cyclin-dependent kinase 3 (Homo sapiens) (UniProt Q00526); assay: Binding affinity to human CDK3 at 500 nM by cell-based competition binding assay relative to control in presence of DTT
Procedure, shortened: (§2)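 Kinase binding profiling ran on a commercial (Ambit) competitive binding screen against a panel of 90 kinases. The screen used reducing conditions with 7.5 mM DTT. To withstand the DTT, the bivalent ligand was tested as its amide isostere, with the disulfide replaced. A staurosporine derivative carrying a 3 β-alanine linker was run as the reference compound.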

[6] = molecular target: MAP kinase-interacting serine/threonine-protein kinase 2 (Homo sapiens) (UniProt Q9HBH9); assay: Binding affinity to human MKNK2 at 500 nM by cell-based competition binding assay relative to control in presence of DTT
[7] = molecular target: Mitogen-activated protein kinase 3 (Homo sapiens) (UniProt P27361); assay: Binding affinity to human ERK1 at 200 nM by cell-based competition binding assay relative to control in presence of DTT; procedure, shortened: as §1
[8] = molecular target: Receptor-type tyrosine-protein kinase FLT3 (Homo sapiens) (UniProt P36888); assay: Binding affinity to human FLT3 at 200 nM by cell-based competition binding assay relative to control in presence of DTT; procedure, shortened: as §1
[9] = molecular target: T1, Serine/threonine-protein kinase STK11 (Homo sapiens) (UniProt Q15831); assay: Binding affinity to human LKB1 at 200 nM by cell-based competition binding assay relative to control in presence of DTT
T1 sequence (whole entry): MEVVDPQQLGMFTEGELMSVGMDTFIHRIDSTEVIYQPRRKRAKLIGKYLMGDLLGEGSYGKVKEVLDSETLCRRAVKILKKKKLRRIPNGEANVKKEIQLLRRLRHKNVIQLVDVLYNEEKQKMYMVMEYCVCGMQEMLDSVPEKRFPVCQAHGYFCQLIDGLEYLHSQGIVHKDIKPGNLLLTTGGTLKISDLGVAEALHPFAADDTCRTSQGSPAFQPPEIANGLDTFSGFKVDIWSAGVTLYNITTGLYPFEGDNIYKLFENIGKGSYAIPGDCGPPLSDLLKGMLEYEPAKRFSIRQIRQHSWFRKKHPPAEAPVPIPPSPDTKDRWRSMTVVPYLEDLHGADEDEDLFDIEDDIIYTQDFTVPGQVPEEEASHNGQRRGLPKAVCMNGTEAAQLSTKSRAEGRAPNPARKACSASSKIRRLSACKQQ
Procedure, shortened: (§3)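 Competition binding screen (Ambit) across a panel of 90 kinases, scoring test ligand displacement of each kinase's binding relative to control. The screen ran under reducing conditions with 7.5 mM DTT.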

[10] = system: Serine/threonine-protein kinase B-raf (Homo sapiens), P15056 [V600E]; assay: Binding affinity to human BRAF V600E mutant at 200 nM by cell-based competition binding assay relative to control in presence of DTT; procedure, shortened: as §2
[11] = molecular target: T2, Bone morphogenetic protein receptor type-2 (Homo sapiens) (UniProt Q13873); assay: Binding affinity to human BMPR2 at 50 nM by cell-based competition binding assay relative to control in presence of DTT; procedure, shortened: as §2
T2 sequence (whole entry): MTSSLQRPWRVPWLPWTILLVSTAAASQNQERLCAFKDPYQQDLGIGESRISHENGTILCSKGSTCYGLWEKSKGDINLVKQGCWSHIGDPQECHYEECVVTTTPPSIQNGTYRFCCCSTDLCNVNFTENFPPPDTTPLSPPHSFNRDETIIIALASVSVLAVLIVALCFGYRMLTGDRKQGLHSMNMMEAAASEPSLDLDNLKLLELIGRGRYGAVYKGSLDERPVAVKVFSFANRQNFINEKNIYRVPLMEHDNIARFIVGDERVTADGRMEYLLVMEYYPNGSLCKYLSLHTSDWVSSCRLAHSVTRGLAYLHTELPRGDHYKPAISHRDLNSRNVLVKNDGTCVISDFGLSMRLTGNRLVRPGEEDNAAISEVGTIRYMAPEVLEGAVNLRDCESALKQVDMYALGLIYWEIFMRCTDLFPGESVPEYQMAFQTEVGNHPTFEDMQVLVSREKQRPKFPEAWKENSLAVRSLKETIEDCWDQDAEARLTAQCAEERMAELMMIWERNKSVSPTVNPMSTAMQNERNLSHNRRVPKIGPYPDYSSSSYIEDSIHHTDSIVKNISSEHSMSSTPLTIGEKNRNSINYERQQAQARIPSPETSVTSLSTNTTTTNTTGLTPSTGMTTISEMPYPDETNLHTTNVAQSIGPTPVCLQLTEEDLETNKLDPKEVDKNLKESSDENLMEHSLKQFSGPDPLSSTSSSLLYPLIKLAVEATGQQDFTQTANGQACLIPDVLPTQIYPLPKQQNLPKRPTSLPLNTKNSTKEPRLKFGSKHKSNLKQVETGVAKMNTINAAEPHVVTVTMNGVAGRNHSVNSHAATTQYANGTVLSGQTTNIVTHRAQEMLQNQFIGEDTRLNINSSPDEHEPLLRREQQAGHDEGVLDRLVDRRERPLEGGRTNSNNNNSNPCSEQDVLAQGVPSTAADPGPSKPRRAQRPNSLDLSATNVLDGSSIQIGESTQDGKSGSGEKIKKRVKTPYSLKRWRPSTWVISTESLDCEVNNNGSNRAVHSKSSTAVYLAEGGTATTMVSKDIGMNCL

[12] = molecular target: MAP kinase-interacting serine/threonine-protein kinase 2 (Homo sapiens) (UniProt Q9HBH9); assay: Binding affinity to human MKNK2 at 50 nM by cell-based competition binding assay relative to control in presence of DTT
[13] = molecular target: Angiopoietin-1 receptor (Homo sapiens) (UniProt Q02763); assay: Binding affinity to human TIE2 at 50 nM by cell-based competition binding assay relative to control in presence of DTT
[14] = molecular target: Mitogen-activated protein kinase 9 (Homo sapiens) (UniProt P45984); assay: Binding affinity to human JNK2 at 50 nM by cell-based competition binding assay relative to control in presence of DTT; procedure, shortened: as §3
[15] = molecular target: cAMP-dependent protein kinase catalytic subunit alpha (Homo sapiens) (UniProt P17612); assay: Binding affinity to human PKACalpha at 50 nM by cell-based competition binding assay relative to control in presence of DTT

With `CO[C@@H]1[C@H](N(C)C(=O)CCC(=O)NCCC(=O)NCCC(=O)NCCC(N)=O)C[C@H]2O[C@]1(C)n1c3ccccc3c3c4c(c5c6ccccc6n2c5c31)C(=O)NC4` the Activity [1] was 70%, the Activity [2] was 20% and the Activity [3] was 19%. For the same compound, the Activity [4] was 36%, the Activity [5] was 87% and the Activity [6] was 39%.
`CO[C@@H]1[C@H](N(C)C(=O)CCC(=O)NCCC(=O)NCCC(=O)NCCC(=O)NCCC(=O)NCCC(=O)NCCC(=O)NCCC(=O)N[C@H]2CSSC[C@@H](C(=O)NCC(N)=O)NC(=O)CNC(=O)[C@H](Cc3ccccc3)NC(=O)[C@H](C(C)C)NC(=O)[C@H](CCCNC(=N)N)NC(=O)[C@H](Cc3ccccc3)NC(=O)[C@H](C(C)C)NC2=O)C[C@H]2O[C@]1(C)n1c3ccccc3c3c4c(c5c6ccccc6n2c5c31)C(=O)NC4` ({Staurosporine-Suc-βAla-βAla-βAla-βAla-βAla-βAla-βAla}-CVFRVFGCG-NH2; disulfide 1-8) was tested, and the Activity [7] was 100%, the Activity [8] was 1% and the Activity [9] was 81%. The Activity [10] was 100%.
`CO[C@@H]1[C@H](N(C)C(=O)CCC(=O)NCCC(=O)NCCC(=O)NCCC(=O)NCCC(=O)NCCC(=O)NCCC(=O)NCCC(=O)N[C@H]2CNC(=O)C[C@@H](C(N)=O)NC(=O)CNC(=O)[C@H](Cc3ccccc3)NC(=O)[C@H](C(C)C)NC(=O)[C@H](CCCNC(=N)N)NC(=O)[C@H](Cc3ccccc3)NC(=O)[C@H](C(C)C)NC2=O)C[C@H]2O[C@]1(C)n1c3ccccc3c3c4c(c5c6ccccc6n2c5c31)C(=O)NC4` ({Staurosporine-Suc-βAla-βAla-βAla-βAla-βAla-βAla-βAla}-[Dap]VFRVFGD-NH2; lactam 1-8) was tested, and the Activity [11] was 99%, the Activity [12] was 100% and the Activity [13] was 100%. It also gave an Activity [14] of 88% and an Activity [15] of 10%.
